ChEMBL document CHEMBL3813677, “Structure-Activity Relationship Studies and Molecular Modeling of Naphthalene-Based Sphingosine Kinase 2 Inhibitors” (ACS Med Chem Lett, 2016)

Experiments:
[1] = target: T1, Sphingosine kinase 2 (Homo sapiens) (UniProt Q9NRA0); assay: Inhibition of human recombinant SphK2 remaining enzyme activity at 1 uM using sphingosine as substrate incubated for 20 mins by scintillation counting analysis in presence of [gamma-32P]ATP
T1 sequence (whole entry): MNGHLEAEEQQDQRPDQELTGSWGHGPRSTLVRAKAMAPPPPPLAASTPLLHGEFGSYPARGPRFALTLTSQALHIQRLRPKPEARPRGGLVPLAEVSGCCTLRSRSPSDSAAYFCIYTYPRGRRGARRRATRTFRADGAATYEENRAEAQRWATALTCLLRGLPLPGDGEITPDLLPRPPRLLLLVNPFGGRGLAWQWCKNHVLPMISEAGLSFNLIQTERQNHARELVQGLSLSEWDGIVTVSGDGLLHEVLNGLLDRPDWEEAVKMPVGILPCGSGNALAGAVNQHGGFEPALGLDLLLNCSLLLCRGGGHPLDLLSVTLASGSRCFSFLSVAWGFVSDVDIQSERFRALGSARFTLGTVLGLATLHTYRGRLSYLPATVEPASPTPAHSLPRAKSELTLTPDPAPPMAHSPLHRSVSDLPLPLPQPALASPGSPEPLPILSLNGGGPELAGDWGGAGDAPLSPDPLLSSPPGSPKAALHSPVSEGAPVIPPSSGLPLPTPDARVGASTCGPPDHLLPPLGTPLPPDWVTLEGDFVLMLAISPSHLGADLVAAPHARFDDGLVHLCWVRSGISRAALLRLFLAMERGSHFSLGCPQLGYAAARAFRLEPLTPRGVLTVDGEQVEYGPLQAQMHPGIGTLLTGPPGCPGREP

[2] = species on record: Homo sapiens; assay: Selectivity ratio of Ki for human recombinant SphK1 to Ki for human recombinant SphK2
Procedure, shortened: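 Recombinant human SphK1 and SphK2. Inhibitory constants came from kinetic analysis of S1P production, with sphingosine concentration varied and ATP held at a fixed concentration, run with and without inhibitor. Selectivity was taken as the ratio of the two enzymes' constants.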

[3] = target: T2, Sphingosine kinase 2 (Homo sapiens, UniProt Q9NRA0); assay: Inhibition of human recombinant SphK2 using sphingosine as substrate incubated for 20 mins by scintillation counting analysis in presence of [gamma-32P]ATP
T2 sequence (Q9NRA0 whole entry): T1 sequence (whole entry)

[4] = target: Sphingosine kinase 1 (Homo sapiens, UniProt Q9NYA1); assay: Inhibition of human recombinant SphK1 using sphingosine as substrate incubated for 20 mins by scintillation counting analysis in presence of [gamma-32P]ATP
Sphingosine kinase 1, sequence (Q9NYA1 whole entry): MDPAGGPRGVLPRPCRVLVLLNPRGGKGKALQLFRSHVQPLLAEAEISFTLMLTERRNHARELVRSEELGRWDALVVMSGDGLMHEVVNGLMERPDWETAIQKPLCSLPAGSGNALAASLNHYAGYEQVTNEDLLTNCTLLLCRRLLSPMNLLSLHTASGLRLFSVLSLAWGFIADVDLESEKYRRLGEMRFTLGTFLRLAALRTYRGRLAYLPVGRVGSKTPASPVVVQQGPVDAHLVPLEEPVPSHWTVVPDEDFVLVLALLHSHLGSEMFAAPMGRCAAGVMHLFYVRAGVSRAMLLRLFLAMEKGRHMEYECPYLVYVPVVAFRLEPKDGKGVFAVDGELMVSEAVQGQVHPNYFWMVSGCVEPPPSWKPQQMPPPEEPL

SMILES	Activity [1] [%]	Ratio Ki [2]	Ki [3] [nM]	Ki [4] [nM]
N=C(N)N1CCC[C@H]1c1nc(-c2ccc3cc(OCc4ccc(-c5ccccc5)cc4)ccc3c2)no1	51			
N=C(N)N1CCC[C@H]1c1nc(-c2ccc3cc(OCc4ccc(Cl)cc4)ccc3c2)no1	56			
Cc1ccc(S(=O)(=O)Oc2ccc3cc(-c4noc([C@@H]5CCCN5C(=N)N)n4)ccc3c2)cc1	89			
N=C(N)N1CCC[C@H]1c1nc(-c2ccc3cc(OCc4cccc(C(F)(F)F)c4)ccc3c2)no1	81			
N#Cc1ccc(COc2ccc3cc(-c4noc([C@@H]5CCCN5C(=N)N)n4)ccc3c2)cc1	43			
CCCCCCOc1ccc2cc(-c3noc([C@@H]4CCCN4C(=N)N)n3)ccc2c1	64	> 2.6	3800	> 10000
N=C(N)N1CCC[C@H]1c1nc(-c2ccc3cc(OCc4cccc(Br)c4)ccc3c2)no1	49			
N=C(N)N1CCC[C@H]1c1nc(-c2ccc3cc(O)ccc3c2)no1	106			
N=C(N)N1CCC[C@H]1c1nc(-c2ccc3cc(OCCc4cccc(C(F)(F)F)c4)ccc3c2)no1	34			
CCCCCOc1ccc2cc(-c3noc([C@@H]4[C@@H](O)CCN4C(=N)N)n3)ccc2c1	46	0.8	900	730
N=C(N)N1CCC[C@H]1c1nc(-c2ccc3cc(OCc4cccc(Cl)c4)ccc3c2)no1	46			
N=C(N)N1CCC[C@H]1c1nc(-c2ccc3cc(OCCc4ccc(C(F)(F)F)cc4)ccc3c2)no1	30			
N=C(N)N1CCC[C@H]1c1nc(-c2ccc3cc(OCCc4ccccc4C(F)(F)F)ccc3c2)no1	47			
N=C(N)N1CCC[C@H]1c1nc(-c2ccc3cc(OCC4CCCC4)ccc3c2)no1	57			
CCCCCOc1ccc2cc(-c3noc([C@@H]4CCCN4C(=N)N)n3)ccc2c1	51	7.3	980	7200
N=C(N)N1CCC[C@H]1c1nc(-c2ccc3cc(OCc4ccccc4)ccc3c2)no1	97			
Cc1ccc(COc2ccc3cc(-c4noc([C@@H]5CCCN5C(=N)N)n4)ccc3c2)cc1	94			
CC1(C)CCC(C)(C)c2cc(COc3ccc4cc(-c5noc([C@@H]6CCCN6C(=N)N)n5)ccc4c3)ccc21	104			
CCCCCCCCc1ccc(-c2noc([C@@H]3CCCN3C(=N)N)n2)cc1	61		1400	
N=C(N)N1CCC[C@H]1c1nc(-c2ccc3cc(OCc4ccc(Br)cc4)ccc3c2)no1	35			
CC(C)COc1ccc2cc(-c3noc([C@@H]4[C@@H](O)CCN4C(=N)N)n3)ccc2c1	53	0.9	980	930
N=C(N)N1CCC[C@H]1c1nc(-c2ccc3cc(OCC(=O)c4ccccc4)ccc3c2)no1	103			
CCCCOc1ccc2cc(-c3noc([C@@H]4CCCN4C(=N)N)n3)ccc2c1	69			
N=C(N)N1CCC[C@H]1c1nc(-c2ccc3cc(OCc4ccc(C(F)(F)F)cc4)ccc3c2)no1	42		1020	
CC(C)COc1ccc2cc(-c3noc([C@@H]4CCCN4C(=N)N)n3)ccc2c1	74			
CCCCCCCOc1ccc2cc(-c3noc([C@@H]4CCCN4C(=N)N)n3)ccc2c1	83			
COCCCOc1ccc2cc(-c3noc([C@@H]4CCCN4C(=N)N)n3)ccc2c1	109			
N=C(N)N1CCC[C@H]1c1nc(-c2ccc3cc(OCC(=O)c4ccc(C(F)(F)F)cc4)ccc3c2)no1	65			
COCCOc1ccc2cc(-c3noc([C@@H]4CCCN4C(=N)N)n3)ccc2c1	118			
N=C(N)N1CCC[C@H]1c1nc(-c2ccc3cc(OCC(=O)c4ccc(-c5ccccc5)cc4)ccc3c2)no1	77			
